From PubChem BioAssay
Active and inactive are the calls of the source.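 The calls were made as follows: active = growth inhibition above a set limit, 3 SD over mean compound inhibition, in both replicates (cut at about 43% in these data); inconclusive = above the limit in only one replicate; inactive = at or below the limit in both replicates.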

assay: S. cerevisiae growth inhibition in restrictive medium, OD615, pilot screen, restrictive growth control, yeast lifespan reduction project (AID 706); conditions: OD615, 48 h, at 10 µM, hits give high values;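 also: modified DeaD lifespan yeast strain shifted to restrictive glucose medium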
In short: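 Material: modified S. cerevisiae; Medium: glucose-based CSMM-D restrictive medium; Compound dosing: one concentration, 10 µM final, 0.25% DMSO; Incubation: 48 h compound exposure at 30 °C; Measured by: OD615.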

Growth inhibition, inactive:
O=C(CN1CCOCC1)Nc1cc(Cl)ccc1Cl -2.5%, COc1ccc(S(=O)(=O)Cc2ccc(C(=O)NC(C)C)o2)cc1 0.215%, CCCCCn1c(CN2CC(C)OC(C)C2)nc2c1c(=O)n(C)c(=O)n2C (stereo unspecified) 0.38%, COC(=O)C1CCN(C(=O)c2ccccc2NC(C)=O)CC1 -16.4%, CCN1CCN(c2cc(C)c3cc(NC(=O)Cc4ccc(OC)c(OC)c4)ccc3n2)CC1 -16.5%, CNC(=O)c1cc2cc(OC)ccc2n1CCN(C)C -16.4%, COc1ccc(NC(=O)CSc2nnc(-c3ccccn3)n2N)cc1 13.7%, COc1cc(C)c(N(C(C)=O)c2ccccc2)c(C)c1 -17.4%, CCc1ccc(N2CCN(C(=O)c3ccc(OC)c(OC)c3)CC2)cc1 -8.32%, O=C(C1CCC(CNc2c(N3CCOCC3)c(=O)c2=O)CC1)N1CCN(c2ccccc2)CC1 (stereo unspecified) -8.31%, CC1(C)C(=O)OC(C(=O)c2ccccc2)C(C)(C)C1=O (stereo unspecified) -6.81%, c1ccc(Sc2nc(N3CCCCC3)nc(N3CCCCC3)n2)nc1 -1.59%, COC(=O)c1nc2n(n1)C(c1cccc(Cl)c1)C1=C(CC(C)(C)CC1=O)N2 (stereo unspecified) -2.75%, CCN(CC)C(=O)Cn1c(=O)n(-c2ccccc2)c(=O)n1CC(=O)N(CC)CC 2.5%, CN(C)c1ccc(C2N(c3ccc(Cl)cc3)C(=O)C3CCCN32)cc1 (stereo unspecified) 6.78%, O=C(CN1C(=O)c2ccccc2C1=O)Nc1cccc2cccnc12 -12.1%
